This passage reports Uptake, BPI and K results from ChEMBL document CHEMBL1123057, “gamma-Aminobutyric acid esters. 2. Synthesis, brain uptake, and pharmacological properties of lipid esters of gamma-aminobutyric acid” (J Med Chem, 1985).

Each structure is given as a SMILES string.

In data set [1] the test system is Mus musculus. In words: Percent amount of compound was determined in liver per gram of tissue after 5 min of administration at a dose of 67 mg/kg. Format: functional, organism-based. Also noted: dose 67 mg/kg. In outline: (§1)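 Balb-c mice (20 ± 2 g) received a single sc injection of the ¹⁴C-labeled ester in 0.5 mL of 25% propylene glycol in water. Brain and liver were removed at 5 min, weighed and homogenized in urea/SDS/EDTA phosphate protein solvent (pH 7.6). Aliquots were counted for ¹⁴C by liquid scintillation. BPI = brain amount per g as % of liver amount per g. Mean ± SEM, n = 3.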

Data set [2] concerns Mus musculus. In words: Compound was evaluated for the effect on the uptake in mouse brain, at dose 78 mg/Kg (ip) after a time period of 30 min. It is filed as functional, organism-based. The essentials: (§2)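 Mice received a single systemic dose (ip or sc) of ¹⁴C-labeled compound in 0.5 mL of 0.14 N saline or 25% propylene glycol/water, depending on the compound. Brain was taken at the stated time and homogenized in 8 mL of 1% SDS/6 M urea/EDTA in 0.03 M phosphate (pH 7.4). Aliquots were counted by liquid scintillation and expressed as nmol/g brain.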

The subject of data set [3] is Mus musculus. In words: Compound was evaluated for the effect on the uptake in mouse brain, at dose 78 mg/Kg (ip) after a time period of 15 min. Format: functional, organism-based. The essentials:
as §2

In data set [4] the test system is Mus musculus. In words: Compound was evaluated for the effect on the uptake in mouse brain, at dose 78 mg/kg (ip) after a time period of 5 min. It is filed as functional, organism-based. Also noted: dose 78 mg/kg. In outline: as §2
Data set [5] has as its system Mus musculus. Nature of the data set: BPI index was determined at 5 min after subcutaneous administration to mice. Format: functional. In outline:
as §1

The nature of data set [6]: Octanol:water partition coefficient is evaluated. Format: physicochemical.
Data set [7] deals with Mus musculus. In words: Ability to penetrate the blood-brain barrier of mice was evaluated by measuring the brain penetration index (BPI) at dose 67 mg/Kg, administered subcutaneously. Format: functional, organism-based. The essentials: as §1
In data set [8] the test system is Mus musculus. In words: Ability to penetrate the blood-brain barrier of mice was evaluated by measuring the brain penetration index (BPI) at dose 3-39 mg/Kg, administered subcutaneously; range is 0.04-1.81. Format: functional, organism-based.
Data set [9] deals with Mus musculus. In words: BPI index was determined at 5 min after subcutaneous administration. It is filed as functional. The essentials: as §1
The subject of data set [10] is Mus musculus. Nature of the data set: Percent amount of compound was determined in liver per gram of tissue after 5 min of administration at a dose of 3-39 mg/Kg; range is 4.2-165. Format: functional, organism-based.

As to `NCCCC(=O)OCC(O)CO.O=C(O)C(F)(F)F` (stereo unspecified), the Uptake in the data set with Mus musculus [1] came to 157 nM/g; in the data set with Mus musculus [2], 16.4 nM/g; in the data set on Mus musculus [3], 14 nM/g; with Mus musculus [4], 4.8 nM/g; in the data set with Mus musculus [7] it was 4.8 nM/g. In the data set on Mus musculus [5], this molecule displayed a BPI of 3. Moreover, the K in data set [6] is reported as 0.01.

As to `NCCCC(=O)O` [GAMMA-AMINOBUTYRIC ACID], the figures for the Uptake in the data set on Mus musculus [8] and with Mus musculus [10] were 0.04 nM/g and 4.2 nM/g, respectively. The BPI with Mus musculus [9] was determined as 0.96. The molecule further showed a K in data set [6] of 0.004.
